ChEMBL document CHEMBL2216748 (J Med Chem, 2012)
Active and inactive are the calls of the source. No cut-off for these calls is given here.

How the values were obtained:
[1] = Thermal stability of the compound; type: physicochemical
Method in brief: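 Capture compound incubated 30 min native at 4 °C or denatured at 80 °C as thermal stress. Biological stress was 30 min in HepG2 lysate at 4 and 37 °C. UV irradiation for 10 and 30 min was checked for a single defined photoproduct.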

[2] = molecular target: Prothrombin (Homo sapiens) (UniProt P00734); assay: Binding affinity to human recombinant thrombin after 1 hr by Western blot analysis
Method in brief: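 Purified human recombinant thrombin (2 μg) incubated with capture compound for 1 h at 4 °C, with or without preincubation with free drug as competitor. Sample UV-irradiated 10 min, captured on streptavidin beads, then analysed by silver-stained SDS-PAGE and by streptavidin-HRP blot to detect covalent biotinylation.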

[3] = molecular target: Histamine N-methyltransferase (Homo sapiens) (UniProt P50135); assay: Binding affinity to HNMT in human HepG2 cell lysate after 1 hr by capture compound based LC/MS analysis; type: cell-free
Sequence of Histamine N-methyltransferase (Homo sapiens) (P50135 whole entry): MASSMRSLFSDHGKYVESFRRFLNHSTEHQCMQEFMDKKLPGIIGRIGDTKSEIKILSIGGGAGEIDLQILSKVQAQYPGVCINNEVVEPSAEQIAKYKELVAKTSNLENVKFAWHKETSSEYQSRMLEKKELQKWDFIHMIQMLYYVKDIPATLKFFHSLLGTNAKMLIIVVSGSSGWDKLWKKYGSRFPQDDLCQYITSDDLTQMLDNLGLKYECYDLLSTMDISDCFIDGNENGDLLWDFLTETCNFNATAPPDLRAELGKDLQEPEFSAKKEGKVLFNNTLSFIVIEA
Method in brief: (§1)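 Capture compound MS: 400 μg HepG2 or K562 lysate in capture buffer, precleared with streptavidin beads 30 min at 4 °C. Competition controls preincubated 30 min at 4 °C with free drug (10 μL of 1 mM). Capture compound (10 μL of 50 μM) equilibrated 1 h at 4 °C, UV-irradiated 10 min, streptavidin bead pulldown, on-bead trypsin digestion, nanoLC-MS/MS. Spectral counts compared capture vs competition (t test). HepG2 in quadruplicate, K562 in duplicate.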

[4] = molecular target: T1, Hypoxia up-regulated protein 1 (Homo sapiens) (UniProt Q9Y4L1); assay: Binding affinity to HYOU1 in human HepG2 cell lysate after 1 hr by capture compound based LC/MS analysis; type: cell-free; method in brief: as §1
T1 sequence (whole entry): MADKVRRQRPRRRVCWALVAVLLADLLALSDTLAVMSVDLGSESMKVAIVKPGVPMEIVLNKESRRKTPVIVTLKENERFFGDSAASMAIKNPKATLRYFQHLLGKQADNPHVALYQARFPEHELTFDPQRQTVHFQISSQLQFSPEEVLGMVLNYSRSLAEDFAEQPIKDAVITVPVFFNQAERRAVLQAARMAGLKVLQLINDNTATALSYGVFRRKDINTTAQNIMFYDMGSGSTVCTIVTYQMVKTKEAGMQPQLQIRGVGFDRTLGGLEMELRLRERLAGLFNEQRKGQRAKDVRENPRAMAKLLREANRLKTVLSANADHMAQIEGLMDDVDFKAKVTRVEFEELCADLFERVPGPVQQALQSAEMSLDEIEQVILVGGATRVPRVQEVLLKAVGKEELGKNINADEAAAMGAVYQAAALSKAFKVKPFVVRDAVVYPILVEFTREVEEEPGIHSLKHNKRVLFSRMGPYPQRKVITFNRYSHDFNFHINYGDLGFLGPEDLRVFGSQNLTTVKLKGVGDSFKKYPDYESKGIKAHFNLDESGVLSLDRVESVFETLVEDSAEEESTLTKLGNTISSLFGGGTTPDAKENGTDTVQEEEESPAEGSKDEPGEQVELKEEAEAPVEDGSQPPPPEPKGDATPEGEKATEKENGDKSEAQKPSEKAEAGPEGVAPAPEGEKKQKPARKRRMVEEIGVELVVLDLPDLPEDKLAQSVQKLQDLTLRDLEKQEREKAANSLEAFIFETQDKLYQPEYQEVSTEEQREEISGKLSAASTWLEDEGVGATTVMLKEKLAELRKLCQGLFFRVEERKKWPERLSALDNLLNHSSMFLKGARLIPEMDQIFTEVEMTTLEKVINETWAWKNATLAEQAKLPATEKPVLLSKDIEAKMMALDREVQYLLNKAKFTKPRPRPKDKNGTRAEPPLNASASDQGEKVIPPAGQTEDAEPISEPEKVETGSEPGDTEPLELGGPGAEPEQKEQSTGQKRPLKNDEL

[5] = molecular target: Heterogeneous nuclear ribonucleoproteins C1/C2 (Homo sapiens) (UniProt P07910); assay: Binding affinity to HNRPC in human HepG2 cell lysate after 1 hr by capture compound based LC/MS analysis; type: cell-free; method in brief: as §1
Sequence of Heterogeneous nuclear ribonucleoproteins C1/C2 (Homo sapiens) (P07910 whole entry): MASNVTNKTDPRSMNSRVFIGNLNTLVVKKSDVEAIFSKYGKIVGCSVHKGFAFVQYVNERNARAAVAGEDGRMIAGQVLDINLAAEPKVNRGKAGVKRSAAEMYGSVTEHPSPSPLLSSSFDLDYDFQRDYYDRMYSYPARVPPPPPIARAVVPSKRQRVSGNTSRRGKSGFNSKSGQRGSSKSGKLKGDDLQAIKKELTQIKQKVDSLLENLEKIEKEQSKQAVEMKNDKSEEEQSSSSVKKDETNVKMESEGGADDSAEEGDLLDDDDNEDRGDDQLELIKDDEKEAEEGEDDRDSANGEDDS

[6] = molecular target: Adenosine kinase (Homo sapiens) (UniProt P55263); assay: Binding affinity to ADK in human HepG2 cell lysate after 1 hr by capture compound based LC/MS analysis; type: cell-free; method in brief: as §1
Sequence of Adenosine kinase (Homo sapiens) (P55263 2-362 limits assumed): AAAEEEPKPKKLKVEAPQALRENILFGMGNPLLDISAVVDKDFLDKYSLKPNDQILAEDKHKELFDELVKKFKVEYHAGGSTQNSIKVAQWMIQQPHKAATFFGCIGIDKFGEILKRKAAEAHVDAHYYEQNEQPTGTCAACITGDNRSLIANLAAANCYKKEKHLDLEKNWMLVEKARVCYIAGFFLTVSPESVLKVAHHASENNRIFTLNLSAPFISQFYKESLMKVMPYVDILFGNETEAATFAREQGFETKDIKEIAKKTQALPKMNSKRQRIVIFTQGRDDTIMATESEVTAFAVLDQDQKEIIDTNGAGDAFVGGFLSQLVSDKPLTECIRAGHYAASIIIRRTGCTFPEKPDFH

[7] = molecular target: Histamine N-methyltransferase (Homo sapiens) (UniProt P50135); assay: Binding affinity to HNMT in human K562 cell lysate after 1 hr by capture compound based LC/MS analysis; type: cell-free; method in brief: as §1
[8] = molecular target: T1, Hypoxia up-regulated protein 1 (Homo sapiens); assay: Binding affinity to HYOU1 in human K562 cell lysate after 1 hr by capture compound based LC/MS analysis; type: cell-free; method in brief: as §1
[9] = molecular target: Heterogeneous nuclear ribonucleoproteins C1/C2 (Homo sapiens) (UniProt P07910); assay: Binding affinity to HNRPC in human K562 cell lysate after 1 hr by capture compound based LC/MS analysis; type: cell-free; method in brief: as §1
[10] = molecular target: Adenosine kinase (Homo sapiens) (UniProt P55263); assay: Binding affinity to ADK in human K562 cell lysate after 1 hr by capture compound based LC/MS analysis; type: cell-free; method in brief: as §1
[11] = molecular target: T2, Ribosyldihydronicotinamide dehydrogenase [quinone] (Homo sapiens) (UniProt P16083); assay: (§2) Displacement of (S)-N4-(2-(4-(4-(4-methyl-3-(4-(pyridin-3-yl)pyrimidin-2-ylamino)phenylcarbamoyl)benzyl)piperazin-1-yl)ethyl)-N1-(15-oxo-19-((3aS,4S,6aR)-2-oxohexahydro-1H-thieno[3,4-d]imidazol-4-yl)-4,7,10-trioxa-14-azanonadecyl)-2-(4-(3-(trifluoromethyl)-3H-diazirin-3-yl)benzamido)succinamide from NQO2 in human K562 cell lysate after 1 hr by capture compound based LC/MS analysis; type: cell-free
T2 sequence (whole entry): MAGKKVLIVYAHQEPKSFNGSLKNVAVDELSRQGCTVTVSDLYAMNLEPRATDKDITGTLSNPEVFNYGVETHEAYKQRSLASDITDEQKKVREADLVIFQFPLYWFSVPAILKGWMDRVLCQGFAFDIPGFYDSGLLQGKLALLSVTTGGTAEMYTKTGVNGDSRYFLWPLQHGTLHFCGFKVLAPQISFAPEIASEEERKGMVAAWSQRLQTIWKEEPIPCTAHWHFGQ
Method in brief: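 K562 lysate (400 μg, precleared) was preincubated with competitor (final 100 μM) for 30 min at 4 °C. Capture compound (final 5 μM) was added for 1 h at 4 °C, then UV-crosslinked 10 min. Proteins were pulled down on streptavidin beads and trypsin-digested on-bead for 16 h at 37 °C, then analysed by nanoLC-Orbitrap MS/MS. Spectral counts in capture versus competition were compared, with duplicate experiments.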

[12] = molecular target: T2, Ribosyldihydronicotinamide dehydrogenase [quinone] (Homo sapiens); assay: as §2, with “HepG2” for “K562”, “lysate at 100 uM” for “lysate”, “Western blot” for “capture compound based LC/MS”; type: cell-free
Method in brief: (§3)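 Lysate (400 μg, precleared with streptavidin beads 30 min at 4 °C) in capture buffer was preincubated with competitor (final 100 μM) for 30 min at 4 °C. […] Streptavidin beads were added for 1 h at 4 °C, followed by anti-NQO2 (1:500) Western blot.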

[13] = molecular target: T2, Ribosyldihydronicotinamide dehydrogenase [quinone] (Homo sapiens); assay: as §2, with “lysate at 100 uM” for “lysate”, “Western blot” for “capture compound based LC/MS”; type: cell-free; method in brief: as §3
[14] = molecular target: T2, Ribosyldihydronicotinamide dehydrogenase [quinone] (Homo sapiens); assay: (§4) Displacement of (S)-N4-(4-(3-(2-((4-carbamimidoylphenylamino)methyl)-1-methyl-N-(pyridin-2-yl)-1H-benzo[d]imidazole-5-carboxamido)propanamido)butyl)-N1-(15-oxo-19-((3aS,4S,6aR)-2-oxohexahydro-1H-thieno[3,4-d]imidazol-4-yl)-4,7,10-trioxa-14-azanonadecyl)-2-(4-(3-(trifluoromethyl)-3H-diazirin-3-yl)benzamido)succinamide from human recombinant NQO2 after 1 hr by silver staining-based SDS PAGE analysis
Method in brief: (§5)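 Human recombinant NQO2 (1 μg) was preincubated 30 min at 4 °C with competitor, then capture compound was added at 5 μM final (competitors 100 μM final) and equilibrated 1 h at 4 °C. Samples were UV-irradiated 10 min, pulled down on streptavidin beads and resolved by silver-stained SDS-PAGE.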

[15] = molecular target: T2, Ribosyldihydronicotinamide dehydrogenase [quinone] (Homo sapiens); assay: Displacement of (S)-N4-(2-(4-(4-(4-methyl-3-(4-(pyridin-3-yl)pyrimidin-2-ylamino)phenylcarbamoyl)benzyl)piperazin-1-yl)ethyl)-N1-(15-oxo-19-((3aS,4S,6aR)-2-oxohexahydro-1H-thieno[3,4-d]imidazol-4-yl)-4,7,10-trioxa-14-azanonadecyl)-2-(4-(3-(trifluoromethyl)-3H-diazirin-3-yl)benzamido)succinamide from human recombinant NQO2 after 1 hr by silver staining-based SDS PAGE analysis; method in brief: as §5
[16] = molecular target: T3, Leucine-rich repeat-containing protein 59 (Homo sapiens) (UniProt Q96AG4); assay: (§6) Displacement of 2-((R)-1-cyclohexyl-2-oxo-2-((S)-2-(4-(N-((S)-6,9,25-trioxo-29-((3aS,4S,6aR)-2-oxohexahydro-1H-thieno[3,4-d]imidazol-4-yl)-8-(4-(3-(trifluoromethyl)-3H-diazirin-3-yl)benzamido)-14,17,20-trioxa-5,10,24-triazanonacosyl)carbamimidoyl)benzylcarbamoyl)azetidin-1-yl)ethylamino)acetic acid from LRC59 in human HepG2 cell lysate after 1 hr by capture compound based LC/MS analysis; type: cell-free; method in brief: as §1
T3 sequence (whole entry): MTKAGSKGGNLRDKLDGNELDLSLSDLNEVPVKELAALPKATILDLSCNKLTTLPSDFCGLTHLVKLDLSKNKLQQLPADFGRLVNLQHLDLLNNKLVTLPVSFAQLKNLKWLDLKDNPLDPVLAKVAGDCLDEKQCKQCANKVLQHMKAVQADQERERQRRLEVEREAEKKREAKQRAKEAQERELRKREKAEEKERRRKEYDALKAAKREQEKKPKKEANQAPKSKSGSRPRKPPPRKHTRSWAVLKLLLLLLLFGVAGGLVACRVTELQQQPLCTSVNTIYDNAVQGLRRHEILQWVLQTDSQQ

[17] = molecular target: Vacuolar protein sorting-associated protein 35 (Homo sapiens) (UniProt Q96QK1); assay: as §6, with “VPS35” for “LRC59”; type: cell-free; method in brief: as §1
[18] = molecular target: T4, Ribosyldihydronicotinamide dehydrogenase [quinone] (Homo sapiens, UniProt P16083); assay: as §4, with “densitometric” for “silver staining-based SDS PAGE”
T4 sequence (P16083 whole entry): T2 sequence (whole entry)

[19] = molecular target: T4, Ribosyldihydronicotinamide dehydrogenase [quinone]; assay: Inhibition of human recombinant NQO2-mediated mitomycin C metabolism using NADH as cosubstrate incubated for 5 mins prior to NADH addition measured after 30 mins by spectrophotometric analysis
Method in brief: (§7)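 NQO2 (0.5 μM) with mitomycin C (50 μM) and four inhibitor concentrations in 100 mM potassium phosphate pH 5.8, 5 min at room temperature. Increasing NADH was then added and A340 followed for 30 min at rt. Ki from Lineweaver–Burk, IC50 from competitive Michaelis–Menten kinetics. Two experiments, duplicate points each.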

[20] = molecular target: T4, Ribosyldihydronicotinamide dehydrogenase [quinone]; assay: Competitive inhibition of human recombinant NQO2-mediated mitomycin C metabolism using NADH as cosubstrate incubated for 5 mins prior to NADH addition measured after 30 mins by Michaelis-Menten plot analysis; method in brief: as §7
[21] = Inhibition of human alpha thrombin using Boc-Val-Pro-Arg-AMC as substrate after 2 hrs by fluorometric analysis
Method in brief: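 Human α-thrombin at 5.5 ng/mL final with Boc-Val-Pro-Arg-AMC (15 μM) in 50 mM Tris pH 7.5, 150 mM NaCl, 0.05% Tween 20. Compound tested as 16 two-fold dilutions in DMSO, 2.5 mM to 75 nM. Incubated 2 h at room temperature; fluorescence read at ex 355, em 460 nm for percent inhibition.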

N=C(N)c1ccc(CNC(=O)[C@@H]2CCN2C(=O)[C@H](NCC(=O)NCCCCNC(=O)C[C@H](NC(=O)c2ccc(C3(C(F)(F)F)N=N3)cc2)C(=O)NCCCOCCOCCOCCCNC(=O)CCCC[C@@H]2SC[C@@H]3NC(=O)N[C@@H]32)C2CCCCC2)cc1
Stability [1]: Stable
Activity [2]: Active

Cn1c(CNc2ccc(C(=N)NCCCCNC(=O)C[C@H](NC(=O)c3ccc(C4(C(F)(F)F)N=N4)cc3)C(=O)NCCCOCCOCCOCCCNC(=O)CCCC[C@@H]3SC[C@@H]4NC(=O)N[C@@H]43)cc2)nc2cc(C(=O)N(CCC(=O)O)c3ccccn3)ccc21
Stability [1]: Stable
Activity [2]: inactive
Activity [3]: Active
Activity [4]: Active
Activity [5]: Active
Activity [6]: Active
Activity [7]: inactive
Activity [8]: inactive
Activity [9]: inactive
Activity [10]: inactive

Cc1ccc(NC(=O)c2ccc(CN3CCN(C)CC3)cc2)cc1Nc1nccc(-c2cccnc2)n1
Activity [11]: Active
Activity [12]: Active
Activity [13]: Active
Activity [14]: Active
Activity [15]: Active

N=C(N)c1ccc(CNC(=O)[C@@H]2CCN2C(=O)[C@H](NCC(=O)O)C2CCCCC2)cc1
Activity [16]: Active
Activity [17]: Active

CCOC(=O)CCN(C(=O)c1ccc2c(c1)nc(CNc1ccc(C(=N)N)cc1)n2C)c1ccccn1 [DABIGATRAN ETHYL ESTER]
IC50 [18]: 1500 nM
Ki [19]: 900 nM
IC50 [20]: 800 nM
IC50 [21]: 1.2 nM

[H]/N=C(/N)c1ccc(NCc2nc3cc(C(=O)N(CCC(=O)O)c4ccccn4)ccc3n2C)cc1 [DABIGATRAN]
IC50 [18]: 11000 nM
Ki [19]: 70000 nM
IC50 [20]: > 10000 nM
